This is a sample that favours compounds with a hit; in the whole collection about 3.6% have one here.
EBNA-1 inh – blocks EBNA-1 binding to DNA; EBNA-1 DNA binding, fluorescence polarization; inhibition, % at 14.8 µM; actives 0.34% (n = 300,000); in the data active = inhibition above about 28%
NR3A LBD binder – modulates the human NR3A ligand-binding domain | NR3A LBD differential scanning fluorimetry, Tm shift; 0% = protein alone, 100% = glycine-bound protein | Tm shift relative to glycine control, % at 25 µM | actives 2.5% (n = 340,000) | AID 1259313;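 active = melting temperature shift of at least 10% of the positive control shift, at one fixed dose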
ZTA DNA inh – blocks Epstein-Barr virus ZTA, an EBNA-1 counter-screen. AID 2234. actives 0.15% (n = 320,000). P03206. inhibition, % at 11 µM. ZTA-DNA binding, fluorescence polarization; in the data active = inhibition above about 33%
Target sequence (P03206 whole entry, looked up): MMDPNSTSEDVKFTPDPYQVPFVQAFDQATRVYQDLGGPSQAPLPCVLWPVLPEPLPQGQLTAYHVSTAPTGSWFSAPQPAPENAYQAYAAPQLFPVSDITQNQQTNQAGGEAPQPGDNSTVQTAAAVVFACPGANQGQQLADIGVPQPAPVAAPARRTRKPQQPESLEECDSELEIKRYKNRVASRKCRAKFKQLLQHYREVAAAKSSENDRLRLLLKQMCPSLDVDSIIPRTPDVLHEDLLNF
FGF22 binding – shifts melting point of recombinant human FGF22; Q9HCT0; recombinant FGF22 thermal shift, SYPRO orange fluorescence; percent of sucrose octasulfate shift, DMSO zero; activity (Tm shift, normalised), % at 9.99 µM; actives 1.5% (n = 340,000);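 active = mean Tm shift, scaled 0 neutral to 100 positive control, at about 1.3% or above, every replicate too, limit read from the data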
Target sequence (Q9HCT0 whole entry, looked up): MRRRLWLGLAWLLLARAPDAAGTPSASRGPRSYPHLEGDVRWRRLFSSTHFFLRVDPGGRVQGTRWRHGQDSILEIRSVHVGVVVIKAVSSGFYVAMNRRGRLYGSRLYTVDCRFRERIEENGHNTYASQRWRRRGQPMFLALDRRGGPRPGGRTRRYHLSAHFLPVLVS
DNA FID counter – fluorescent intercalator displacement, NS3 helicase counter-screen; DNA fluorescent intercalator displacement, fluorescence; inhibition, % at 7.9 µM; actives 0.17% (n = 290,000); AID 1845; in the data active = inhibition above about 37%;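 also: higher means more ethidium bromide displaced from hairpin DNA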
HCV NS3 hel inh – HCV NS3 helicase inhibition. NS3 helicase DNA unwinding, Cy5 molecular beacon fluorescence. inhibition, % at 10.9 µM. actives 0.56% (n = 290,000);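 active = inhibition above the mean of all tested compounds plus 3 SD, set per campaign, cut at about 35% in these data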
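assay system = NS3 helicase fragment of HCV | buffer or medium = MOPS pH 6.5, MgCl2, DTT, Tween20, BSA | timing = 60 min unwinding reaction at 25 °C after ATP addition | signal = Cy5 beacon fluorescence read at start and 1 h | read-out basis = % inhibition of unwinding | control set = low DMSO, high thioflavine S at 110 µM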
Of the large screens only hits and unclear results are named; the others gave an inactive call.

CCOc1ccc(CN2CCN(Cc3cc4ccccc4[nH]3)CC2CCO)cc1 (stereo unspecified)	FGF22 binding 43 (no result: EBNA-1 inh, ZTA DNA inh)
COc1cc(CN2CCN(c3ccccc3F)CC2)c([N+](=O)[O-])cc1OC	FGF22 binding 43.8
C[C@@H]1CN([C@H](C)CO)C(=O)c2cc(Br)cnc2O[C@@H]1CN(C)Cc1ccccc1	none (no result: EBNA-1 inh, NR3A LBD binder, ZTA DNA inh, DNA FID counter, HCV NS3 hel inh)
Cc1ccc(S(=O)(=O)N2CCOC23CCN(S(=O)(=O)c2cccs2)CC3)cc1	NR3A LBD binder 12 (no result: DNA FID counter, HCV NS3 hel inh)
C[C@@H]1CN([C@H](C)CO)C(=O)c2cccc(NC(=O)c3cnccn3)c2O[C@H]1CN(C)S(=O)(=O)c1cn(C)cn1	none (no result: EBNA-1 inh, NR3A LBD binder, ZTA DNA inh, DNA FID counter, HCV NS3 hel inh)
COc1cc(/C=C(\C#N)c2nc3ccccc3[nH]2)cc(Br)c1OCc1ccccc1	NR3A LBD binder 17.5
Cc1ccc(-c2ccc(/C=N/N=C3/NC(=O)C(CC(=O)O)S3)o2)c([N+](=O)[O-])c1 (stereo unspecified)	none (no result: FGF22 binding)
C=C(C)COc1ccc(-c2ncncc2-c2ccc(Br)cc2)c(O)c1	none
CN1C(=O)c2cc(NC(=O)Cc3ccccc3)ccc2OC[C@@H]2O[C@H](CC(=O)NC3CCC3)CC[C@H]21	none (no result: EBNA-1 inh, NR3A LBD binder, ZTA DNA inh, DNA FID counter, HCV NS3 hel inh)
CCc1nnc(NC(=S)Nc2ccccc2)s1	none
Cc1ccc(O)c(-c2cc(C(=O)Nc3ccc(S(=O)(=O)N4CC(C)OC(C)C4)cc3)[nH]n2)c1 (stereo unspecified)	NR3A LBD binder 35 (no result: FGF22 binding)
O=C(N/N=C/c1ccncc1)c1ccc(NC(=O)c2ccc(Cl)cc2)cc1	none
O=C(c1ccccc1)N1N=C(C(F)(F)F)CC1(O)c1ccccc1 (stereo unspecified)	none
CCCCC1CCC(C(=O)Nc2ccc(S(=O)(=O)Nc3nccs3)cc2)CC1 (stereo unspecified)	NR3A LBD binder 15 (no result: FGF22 binding)
Cn1cc(/C=C(\C#N)C(=O)Nc2ncc(Cc3cccc(Cl)c3)s2)c2ccccc21	none (no result: NR3A LBD binder, FGF22 binding)
O=C(Nc1nccs1)c1ccc(-c2ccc(F)c(Cl)c2)o1	NR3A LBD binder 13.8
COc1ccccc1CNC(=O)C[C@H]1CC[C@H]2[C@@H](COC[C@H](O)CN2C(=O)Nc2ccc(C(F)(F)F)cc2)O1	none (no result: EBNA-1 inh, NR3A LBD binder, ZTA DNA inh, DNA FID counter, HCV NS3 hel inh)
CC(C)=CCc1c(O)ccc(C(=O)Cc2ccccc2)c1O	NR3A LBD binder 17.5 (no result: FGF22 binding)
NC(=O)c1cc2c(s1)-c1cc(Cl)ccc1SC2	NR3A LBD binder 46.7
Cn1c(N)c(C(=O)COC(=O)c2cc(C3CC3)nc3ccccc23)c(=O)n(Cc2ccccc2)c1=O	NR3A LBD binder 18
COc1cc2c(-c3ccc(O)cc3)nc3c(c(C)nn3-c3ccccc3)c2cc1OC	NR3A LBD binder 28.0 (no result: FGF22 binding)
O=C(/C=C\Nc1ccc2c(c1)OCO2)c1ccccn1	NR3A LBD binder 35 (no result: FGF22 binding)
CCCN(CCC)S(=O)(=O)c1ccc(C(=O)OCCN2C(=O)c3cccc4c(N5CCOCC5)ccc(c34)C2=O)cc1	NR3A LBD binder 17.4 (no result: FGF22 binding)
CN1CCN(C(=O)C[C@@H]2CC[C@H]3[C@@H](COC[C@@H](O)CN3C(=O)Cc3ccccc3)O2)CC1	none (no result: EBNA-1 inh, NR3A LBD binder, ZTA DNA inh, DNA FID counter, HCV NS3 hel inh)
O=c1cc(NS(=O)(=O)c2ccccc2)nc(SCc2c(Cl)cccc2Cl)[nH]1	none
Cc1oc(C(=O)Nc2ccc(O)cc2)cc1COc1ccccc1	NR3A LBD binder 16.0 (no result: FGF22 binding)
CC(=O)N[C@@H]1CC[C@H](CCNC(=O)C2CCC2)O[C@H]1CO	none (no result: EBNA-1 inh, NR3A LBD binder, ZTA DNA inh, DNA FID counter, HCV NS3 hel inh)
CCc1ccccc1-n1c(SCC(=O)N2CCCC2)nc2[nH]ncc2c1=O	FGF22 binding 43.7
CC1=CC(C)(C)N(C(=O)CN2C(=O)CCC2=O)c2ccccc21	FGF22 binding 43
CCOc1ccc(N2C(=O)Nc3ccc(Br)cc3C2(O)C(=O)NC(C)C)cc1 (stereo unspecified)	NR3A LBD binder 12
Cc1ccc(C(=O)Nc2nc(=O)n(C(=O)c3ccccc3C)s2)cc1	none (no result: FGF22 binding)
CCC(CC)NC(=O)Nc1cccc(C)c1C	FGF22 binding 43
COc1cccc(-c2c(C(=O)N/N=C/c3ccc(C)s3)nnn2-c2nonc2N)c1	NR3A LBD binder 13
CC(C)C[C@H]1COCn2nncc2CC[C@H](Cc2ccccc2)C(=O)N1	none (no result: EBNA-1 inh, NR3A LBD binder, ZTA DNA inh, DNA FID counter, HCV NS3 hel inh)
CCOC(=O)c1cnc2ccccc2c1Nc1ccc(C(=O)O)cc1	FGF22 binding 43.8
O=C(/C=C/c1ccccc1)Oc1ccccc1C(=S)N1CCOCC1	FGF22 binding 43.2
